Assay outcomes deposited in PubChem BioAssay by Sanford-Burnham Center for Chemical Genomics.
In the library only some 2.9% were active in any assay of this set; here they are far more common.
SENP8 block-1: inhibitors of human SENP8 protease; Q96LD8; purified SENP8, Z-RLRGG-aminoluciferin cleavage, luminescence; inhibition, % at 10 µM; actives 1.2% (n = 330,000); in the data active = inhibition above about 50%
SENP1 FRET inh: blocks the human SENP1 SUMO protease catalytic domain | Q9P0U3 | recombinant SENP1 catalytic domain, CyPet-SUMO1-YPet FRET cleavage | inhibition, % at 10 µM | actives 0.21% (n = 360,000);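 active = inhibition at least 30% at 10 µM, raw YFP signal under a set limit, fluorescence ratio 0.5 to 1.5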;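 note: 0% = enzyme with DMSO and 100% = no enzyme wells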
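Controls: no-enzyme wells low, DMSO-plus-enzyme wells high control. Test system: human recombinant His6-tagged SENP1 catalytic domain enzyme. Reagent: SFCypet-SUMO1-SFYpet FRET protein substrate, 25 nM final. Doses: one dose per compound, 10 µM, 0.5% DMSO. Detection: FRET, CFP and YFP emission. Timing: 50 min reaction at room temperature.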
Apaf1 inhib: inhibitors of human Apaf-1 apoptosome | reconstituted apoptosome caspase-3 activity, DEVD-Rh110 fluorescence | actives 0.71% (n = 330,000) | inhibition, % at 20 µM | O14727; active = inhibition of at least 40% at 20 µM;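 note: plate controls were DMSO wells for no effect and DEVD-CHO caspase inhibitor wells for full effect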
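Material: cell-free apoptosome with Apaf-1, procaspase-3 and caspase-9; Buffer or medium: Hepes pH 7.5 with detergent and BSA; Reagent: cytochrome c trigger plus (Z-DEVD)2-Rh110 caspase-3 substrate; Times: compound with Apaf-1, dATP, procaspase-3 30 min, then 50 min reaction, room temperature; Technique: Rh110 fluorescence intensity.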
SENP8 block-2: SENP8 (human) protease inhibition | recombinant SENP8, Nedd8 substrate fluorescence | AID 602440 | inhibition, % at 20 µM | Q96LD8 | actives 0.64% (n = 360,000); in the data active = inhibition mostly above about 40%, no sharp cut-off; inactive = mostly below about 27%
SENP6 inh: blocks the human protease SENP6; Recombinant SENP6 catalytic domain, aminoluciferin luminescence; inhibition, % at 10 µM; actives 1.8% (n = 330,000);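 active = inhibition above about 50% at the single tested dose, limit read from the data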;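 note: plate controls were DMSO wells with enzyme for no effect and DMSO wells lacking enzyme for full effect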
SENP7 block: blocks the human protease SENP7 | recombinant SENP7, Z-RLRGG-aminoluciferin luminescence, 40 min | actives 1.5% (n = 330,000) | inhibition, % at 5 µM | AID 434973;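 active = inhibition above about 50% at the single test dose, limit read from the data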;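 note: plate controls were DMSO with enzyme for no effect and no enzyme buffer wells for full effect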
SENP1 conf: SENP1 (human) inhibition, single concentration confirmation; shares compounds with SENP1 FRET inh; recombinant SENP1, CyPet-SUMO1-YPet FRET cleavage; inhibition, % at 10 µM; actives 34% (n = 520); in the data active = inhibition mostly above about 35%, no sharp cut-off; inactive = mostly below about 32%;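 note: 0% = enzyme with DMSO and 100% = no enzyme control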
SENP1 kinetic: confirmation of human SENP1 SUMO protease inhibitors, kinetic; shares compounds with SENP1 FRET inh; inhibition, % at 10 µM; recombinant SENP1, CyPet-SUMO1-YPet FRET kinetic cleavage; actives 26% (n = 520); in the data active = inhibition mostly above about 32%, no sharp cut-off; inactive = mostly below about 29%;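 note: 0% = DMSO with enzyme and 100% = no enzyme substrate only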
* = called active by the depositor; ! = not active in a repeat.

How did Cc1nc2[nH]onc2c2nccc(=O)c12 do in these assays?
SENP8 block-1: -10; SENP1 FRET inh: 52*; Apaf1 inhib: -5; SENP8 block-2: -27; SENP6 inh: -20; SENP7 block: -2; SENP1 conf: 50*; SENP1 kinetic: 48*

What do the screens show for `CN(C)CCNc1ccc(CO)c2oc3ccc(O)cc3c(=O)c12`?
SENP1 FRET inh: 58*; SENP8 block-2: 6; SENP1 conf: 65*; SENP1 kinetic: 39*

Results for COc1ccc(C(=O)O)cc1S(=O)(=O)Nc1ccccc1C(=O)NCc1ccc2c(c1)OCO2 ?
SENP8 block-1: 4; SENP1 FRET inh: 1; Apaf1 inhib: -4; SENP8 block-2: -117; SENP6 inh: 6; SENP7 block: 5

How did CCC(C)NS(=O)(=O)c1cccs1 (stereo unspecified) do in these assays?
SENP8 block-1: -8; SENP1 FRET inh: 0; Apaf1 inhib: 3; SENP8 block-2: 28; SENP6 inh: -20; SENP7 block: -9

Results for CCOC(=O)c1nn(-c2ccccc2)cc1O ?
SENP8 block-1: 10; SENP1 FRET inh: 1; Apaf1 inhib: -6; SENP8 block-2: -38; SENP6 inh: -7; SENP7 block: 2

What do the screens show for `COc1ccccc1Nc1ccc([N+](=O)[O-])cc1N`?
SENP8 block-1: 6; SENP1 FRET inh: 49*; Apaf1 inhib: 4; SENP8 block-2: 26; SENP6 inh: 8; SENP7 block: -3; SENP1 conf: 29; SENP1 kinetic: 17

What do the screens show for `O=C(CCCc1ccccc1)NC1CC1`?
SENP8 block-1: 2; SENP1 FRET inh: -2; Apaf1 inhib: -2; SENP8 block-2: 21; SENP6 inh: 12; SENP7 block: 6

Results for COc1cccc(C2CC(C(F)(F)F)n3nc(C(=O)Nc4c(C)n(C)n(-c5ccccc5)c4=O)cc3N2)c1 (stereo unspecified) ?
SENP8 block-1: 6; SENP1 FRET inh: 27*; Apaf1 inhib: -1; SENP8 block-2: 7; SENP6 inh: -5; SENP7 block: 7; SENP1 conf: 13; SENP1 kinetic: 7

Results for Fc1cccc(Cc2c(C3CCCCC3)nc3ccc(Br)cn23)c1 ?
SENP1 FRET inh: -14; SENP8 block-2: -29

What do the screens show for `COc1cc(/C=C/c2onc(C)c2[N+](=O)[O-])cc(OC)c1OC`?
SENP8 block-1: 2; SENP1 FRET inh: 49*; Apaf1 inhib: -7; SENP8 block-2: 12; SENP6 inh: 0; SENP7 block: 2; SENP1 conf: 9; SENP1 kinetic: 10

What do the screens show for `Cc1cc(C(=O)NCc2ccccc2F)c2ccccc2n1`?
SENP8 block-1: -10; SENP1 FRET inh: 43*; Apaf1 inhib: -5; SENP8 block-2: -12; SENP6 inh: -1; SENP7 block: -4; SENP1 conf: 51*; SENP1 kinetic: 41*

Results for CN1C[C@H](C(=O)N[C@]2(C)O[C@@]3(O)[C@@H]4CCCN4C(=O)[C@H](Cc4ccccc4)N3C2=O)CC2c3cccc4[nH]cc(c34)C[C@H]21 (stereo partly specified) ?
SENP8 block-1: -2; SENP1 FRET inh: 34*!; Apaf1 inhib: 12; SENP8 block-2: -150; SENP6 inh: 19; SENP7 block: 6; SENP1 conf: -6; SENP1 kinetic: -2

Results for O=C(Nc1ccccc1OC(F)F)c1ccc(N2CCCC2=O)cc1 ?
SENP1 FRET inh: 1; SENP8 block-2: 4

Results for COc1ccc(NC2=Nc3cccc4cccc2c34)cc1OC ?
SENP8 block-1: -5; SENP1 FRET inh: 70*; Apaf1 inhib: 8; SENP8 block-2: 32; SENP6 inh: -6; SENP7 block: -2; SENP1 conf: 29; SENP1 kinetic: 12

How did O=C(COc1ccc(Cl)cc1)N1CCN(C(=O)c2cccc(F)c2)CC1 do in these assays?
SENP8 block-1: 3; SENP1 FRET inh: 3; Apaf1 inhib: 1; SENP8 block-2: 16; SENP6 inh: -2; SENP7 block: -7

Results for CSc1nnc(C(C)(C)C)c(=O)n1/N=C/c1c(O)ccc2ccccc12 ?
SENP8 block-1: -5; SENP1 FRET inh: 33*; Apaf1 inhib: -11; SENP8 block-2: 17; SENP6 inh: -4; SENP7 block: 1; SENP1 conf: -7; SENP1 kinetic: 3

What do the screens show for `Cc1ccc(C)c(S(=O)(=O)NC2CCSC2=O)c1` (stereo unspecified)?
SENP8 block-1: -9; SENP1 FRET inh: -1; Apaf1 inhib: 1; SENP8 block-2: 7; SENP6 inh: -8; SENP7 block: 10

What do the screens show for `Cc1sc(-c2ccccn2)nc1OC(=O)c1ccc(F)cc1F`?
SENP1 FRET inh: 51*; SENP8 block-2: -32; SENP1 conf: 50*; SENP1 kinetic: 69*

How did NC(=S)N/N=C/c1ccc(-c2cccc([N+](=O)[O-])c2)o1 do in these assays?
SENP8 block-1: -15; SENP1 FRET inh: 1; Apaf1 inhib: 16; SENP8 block-2: 30; SENP6 inh: -15; SENP7 block: 6

How did CSc1nnc2c(n1)OC(C)N(C(=O)c1ccccc1)c1ccccc1-2 (stereo unspecified) do in these assays?
SENP8 block-1: 1; SENP1 FRET inh: 30*; Apaf1 inhib: 4; SENP8 block-2: -46; SENP6 inh: -1; SENP7 block: 4; SENP1 conf: 33; SENP1 kinetic: 34*

Results for COc1cc2c(cc1OC)C(Cc1ccc(O)c(Oc3ccc(C[C@H]4c5cc(OC)c(OC)cc5CCN4C)cc3)c1)N(C)CC2 (stereo partly specified) ?
SENP8 block-1: -18; Apaf1 inhib: 29; SENP6 inh: -7; SENP7 block: -6

What do the screens show for `COC(=O)c1cc(NC(=O)c2ccoc2C)cc(C(=O)OC)c1`?
SENP8 block-1: 0; SENP1 FRET inh: 0; Apaf1 inhib: 3; SENP8 block-2: -8; SENP6 inh: -8; SENP7 block: 0

Results for CCN=c1scc(-c2cccs2)n1/N=C/c1cc(OC)ccc1O ?
SENP1 FRET inh: 52*; SENP8 block-2: -22; SENP1 conf: 146*; SENP1 kinetic: 82*

How did Cc1cc(NC(=O)CSc2nc3c(C)cccc3cc2C#N)no1 do in these assays?
SENP8 block-1: 17; SENP1 FRET inh: 20; Apaf1 inhib: -2; SENP8 block-2: -12; SENP6 inh: -5; SENP7 block: -3

Results for CC1(C)CC2(OC2c2ccccc2[N+](=O)[O-])C(=O)c2ccccc21 (stereo unspecified) ?
SENP1 FRET inh: 3; SENP8 block-2: 8
